# Tests used:
# D(2) dopamine receptor = D(2) dopamine receptor (Homo sapiens, UniProt P14416); experiment: Antagonist activity at human D2 receptor expressed in HEK293 cells incubated for 60 mins by Eu-cAMP tracer based LANCE ultra cAMP assay; format: cell-based
# [1] = target: T1, 5-hydroxytryptamine receptor 1A (Homo sapiens, UniProt P08908); experiment: Agonist activity at human 5H1A receptor expressed in HEK293 cells incubated for 60 mins by Eu-cAMP tracer based LANCE ultra cAMP assay; format: functional, cell-based
# T1 sequence (P08908 whole entry): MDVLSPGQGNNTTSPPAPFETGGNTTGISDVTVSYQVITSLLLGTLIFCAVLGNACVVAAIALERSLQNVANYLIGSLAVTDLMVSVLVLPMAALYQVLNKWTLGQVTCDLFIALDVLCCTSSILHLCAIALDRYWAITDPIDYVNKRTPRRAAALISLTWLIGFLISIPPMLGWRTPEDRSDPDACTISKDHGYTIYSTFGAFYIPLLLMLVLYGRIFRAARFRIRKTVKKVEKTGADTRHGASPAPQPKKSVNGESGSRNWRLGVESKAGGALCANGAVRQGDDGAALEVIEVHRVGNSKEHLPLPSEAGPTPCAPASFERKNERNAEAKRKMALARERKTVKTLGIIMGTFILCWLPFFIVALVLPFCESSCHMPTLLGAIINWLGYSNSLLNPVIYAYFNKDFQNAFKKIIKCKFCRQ
# How it was run: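 Cell-based TR-FRET cAMP assay on human 5-HT1A receptor-expressing cells. Cells were collected in stimulation buffer, added to the compound, centrifuged briefly and incubated 60 min at room temperature. Eu-cAMP tracer and ULight-anti-cAMP were then added, followed by another 60 min at room temperature before reading. The reference agonist was 8-OH-DPAT. […] came from sigmoidal nonlinear regression.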
# [2] = target: 5-hydroxytryptamine receptor 2A (Homo sapiens, UniProt P28223); experiment: Antagonist activity at human 5HT2A receptor expressed in CHO-K1 cells measured after 15 mins by FLIPR assay; format: cell-based
# Sequence of 5-hydroxytryptamine receptor 2A (P28223 whole entry): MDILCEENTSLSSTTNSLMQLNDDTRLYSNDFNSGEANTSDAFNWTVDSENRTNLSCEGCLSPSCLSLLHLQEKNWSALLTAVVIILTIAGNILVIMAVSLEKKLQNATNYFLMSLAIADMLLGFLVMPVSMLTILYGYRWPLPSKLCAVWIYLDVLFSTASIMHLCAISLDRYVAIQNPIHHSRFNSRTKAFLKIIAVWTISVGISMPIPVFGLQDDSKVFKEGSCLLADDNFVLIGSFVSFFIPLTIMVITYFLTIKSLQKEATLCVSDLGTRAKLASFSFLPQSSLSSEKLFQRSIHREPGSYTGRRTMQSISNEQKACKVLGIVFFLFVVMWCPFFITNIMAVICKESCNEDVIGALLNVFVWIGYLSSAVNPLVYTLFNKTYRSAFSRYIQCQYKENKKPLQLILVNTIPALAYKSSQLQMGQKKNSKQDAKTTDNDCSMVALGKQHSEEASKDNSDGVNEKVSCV
# [3] = Half life in mouse liver microsomes measured after 60 mins in presence of NADPH by LC-MS/MS analysis; format: ADME, Microsome
# How it was run: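 Mouse liver microsomes (20 mg/ml stock) were incubated with compound in 0.1 M PBS, pH 7.4, at 37 °C. Compound came from a 1 mM methanol stock, diluted in methanol/water. Reaction was started with NADPH (10 mM stock). Aliquots at 0, 5, 10, 20, 40 and 60 min were quenched in cold methanol and centrifuged at 4 °C. Supernatants were analysed by LC-MS/MS.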
# [4] = AUC (0 to 24 hrs) in ICR mouse at 5 mg/kg, iv; format: ADME, organism-based; set-up: time < 24 hr, route intravenous, dose 5 mg/kg; conditions: in vivo
# How it was run: (§1)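 Pharmacokinetics in ICR mice, n = 6 per group, after a single 5 mg/kg intravenous dose or a 25 mg/kg oral dose. Plasma exposure gave AUC over 0–24 h, t1/2, Cmax and Tmax. Oral bioavailability was derived from comparison of the two routes.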
# [5] = Half life in ICR mouse at 5 mg/kg, iv; format: ADME, organism-based; conditions: in vivo; how it was run: as §1
# [6] = AUC (0 to 24 hrs) in ICR mouse at 25 mg/kg, po; format: ADME, organism-based; set-up: time < 24 hr, route oral, dose 25 mg/kg; conditions: in vivo; how it was run: as §1
# [7] = Half life in ICR mouse at 25 mg/kg, po; format: ADME, organism-based; conditions: in vivo; how it was run: as §1
# [8] = Cmax in ICR mouse at 25 mg/kg, po; format: ADME, organism-based; set-up: route oral, dose 25 mg/kg; conditions: in vivo; how it was run: as §1
# [9] = Tmax in ICR mouse at 25 mg/kg, po; format: ADME, organism-based; conditions: in vivo; how it was run: as §1
# [10] = Oral bioavailability in ICR mouse at 25 mg/kg; format: ADME, organism-based; conditions: in vivo; how it was run: as §1
# [11] = Plasma concentration in ICR mouse at 1 mg/kg, iv measured after 1 hr; format: ADME, organism-based
# How it was run: (§2)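 Brain penetration in ICR mice, n = 3 per group, given 1 mg/kg intravenously. Plasma, cerebrospinal fluid and brain levels were measured at 1 h and 4 h post-dose. Kp is the brain-to-plasma concentration ratio.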
# [12] = Drug concentration in ICR mouse cerebrospinal fluid at 1 mg/kg, iv measured after 1 hr; format: ADME, organism-based; conditions: read-out: Drug uptake; how it was run: as §2
# [13] = Drug concentration in ICR mouse brain at 1 mg/kg, iv measured after 1 hr; format: ADME, organism-based; how it was run: as §2
# [14] = Brain to plasma partition coefficient, Kp of compound in ICR mouse at 1 mg/kg, iv measured after 1 hr; format: ADME, organism-based; how it was run: as §2
# [15] = Plasma concentration in ICR mouse at 1 mg/kg, iv measured after 4 hrs; format: ADME, organism-based; how it was run: as §2
# [16] = Drug concentration in ICR mouse brain at 1 mg/kg, iv measured after 4 hrs; format: ADME, organism-based; how it was run: as §2
# [17] = Brain to plasma partition coefficient, Kp of compound in ICR mouse at 1 mg/kg, iv measured after 4 hrs; format: ADME, organism-based; how it was run: as §2
# [18] = target: T1, 5-hydroxytryptamine receptor 1A; experiment: Displacement of [3H]5-HT from recombinant 5HT1A receptor (unknown origin) expressed in CHO cell membrane measured after 50 mins by microbeta scintillation counting method; format: cell membranes
# [19] = target: T1, 5-hydroxytryptamine receptor 1A; experiment: Agonist activity at recombinant 5HT1A receptor (unknown origin) expressed in CHO cell membrane assessed as [35S]GTPgammaS binding by liquid scintillation counting method; format: functional, cell membranes
# Sequence of D(2) dopamine receptor (P14416 whole entry): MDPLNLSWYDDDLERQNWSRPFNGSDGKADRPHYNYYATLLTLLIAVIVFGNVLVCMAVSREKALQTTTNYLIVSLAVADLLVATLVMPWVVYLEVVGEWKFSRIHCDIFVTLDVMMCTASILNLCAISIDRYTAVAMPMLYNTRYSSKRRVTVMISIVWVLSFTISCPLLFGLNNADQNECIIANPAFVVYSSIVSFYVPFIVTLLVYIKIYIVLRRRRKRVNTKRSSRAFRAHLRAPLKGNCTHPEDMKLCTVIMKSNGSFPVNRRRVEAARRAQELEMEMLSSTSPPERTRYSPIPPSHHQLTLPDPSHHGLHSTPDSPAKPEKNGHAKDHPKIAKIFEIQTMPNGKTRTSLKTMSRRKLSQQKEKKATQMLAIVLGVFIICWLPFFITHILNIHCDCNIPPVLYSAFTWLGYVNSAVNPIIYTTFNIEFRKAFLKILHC
Compound,IC50 (D(2) dopamine receptor; read-out: IC50) [µM],EC50 ([1]; read-out: EC50) [µM],IC50 ([2]; read-out: IC50) [µM],EC50 ([1]; hek293),also measured
CCCN(CCCN1CCN(c2cccc(Cl)c2Cl)CC1)C(=O)c1ccccc1,0.485,0.452,3.25,–,–
O=S(=O)(c1ccc(C(F)(F)F)cc1)N(CCCN1CCC(c2noc3cc(F)ccc23)CC1)C1COC1,0.0023,–,0.0927,Not Active,–
N#Cc1ccc(S(=O)(=O)N(CCCN2CCC(c3noc4cc(F)ccc34)CC2)C2COC2)cc1,0.0036,–,0.0113,Not Active,–
COc1ccccc1N1CCN(CCCN(CC2CC2)C(=O)c2ccccc2)CC1,–,–,–,Not Active,IC50 ([2]; cho-k1): Not Active
O=S(=O)(c1ccccc1)N(CCCN1CCC(c2noc3cc(F)ccc23)CC1)C1COC1,0.0019,–,0.0093,Not Active,–
O=C(c1ccccc1)N(CCCN1CCN(c2cccc(Cl)c2Cl)CC1)CC1CC1,–,0.175,0.768,–,–
O=C(c1ccccc1)N(CCCN1CCN(c2ccccn2)CC1)C1COC1,–,0.374,–,–,IC50 (D(2) dopamine receptor; hek293): Not Active; IC50 ([2]; cho-k1): Not Active
O=C(c1ccccc1)N(CCCN1CCN(c2ccccn2)CC1)CC1CC1,–,0.0249,7.72,–,IC50 (D(2) dopamine receptor; hek293): Not Active
CC(C)N(CCCN1CCN(c2ccccn2)CC1)C(=O)c1ccccc1,–,0.0228,–,–,IC50 (D(2) dopamine receptor; hek293): Not Active; IC50 ([2]; cho-k1): Not Active

# Further lines, with some results ahead:
IC50 (D(2) dopamine receptor; read-out: IC50) [µM],EC50 ([1]; read-out: EC50) [µM],IC50 ([2]; read-out: IC50) [µM],EC50 ([1]; hek293),Compound,also measured
0.156,–,0.0188,Not Active,O=C(c1ccccc1)N(CCCN1CCC(c2noc3cc(F)ccc23)CC1)C1COC1,half-life [3]: 173 min
–,–,0.0408,Not Active,O=C(c1ccccc1)N(CCCN1CCC(c2noc3cc(F)ccc23)CC1)CC1CC1,half-life [3]: 6.9 min
0.528,0.0461,2.01,–,CC(C)N(CCCN1CCN(c2cccc(Cl)c2Cl)CC1)C(=O)c1ccccc1,–
6.93,0.0545,7.55,–,CCCN(CCCN1CCN(c2ccccn2)CC1)C(=O)c1ccccc1,–
0.002,–,0.0346,Not Active,O=S(=O)(c1ccc(Cl)cc1)N(CCCN1CCC(c2noc3cc(F)ccc23)CC1)C1COC1,–
0.0185,–,0.0731,Not Active,CCCN(CCCN1CCC(c2noc3cc(F)ccc23)CC1)C(=O)c1ccccc1,half-life [3]: 6.2 min
3.76,–,–,Not Active,COc1ccccc1N1CCN(CCCN(C(=O)c2ccccc2)C2COC2)CC1,IC50 ([2]; cho-k1): Not Active
0.003,–,0.0151,Not Active,O=S(=O)(c1ccc(F)cc1)N(CCCN1CCC(c2noc3cc(F)ccc23)CC1)C1COC1,AUC(0-t) at 24 h [4]: 0.829 µg·h/mL; half-life [5]: 32.4 min; AUC(0-t) at 24 h [6]: 0.259 µg·h/mL; half-life [7]: 120 min; Cmax [8]: 0.142 µg/mL; Tmax [9]: 15 min; bioavailability [10]: 6.3%; concentration at 1 h [11]: 0.0754 µg/mL; concentration at 1 h [12]: 0.002 µg/mL; concentration at 1 h [13]: 129 ng/g; Kp at 1 h [14]: 1.72; concentration at 4 h [15]: 0.0027 µg/mL; concentration at 4 h [16]: 10.7 ng/g; Kp at 4 h [17]: 4.03
–,–,–,Not Active,COc1ccccc1N1CCN(CCCN(C(=O)c2ccccc2)C(C)C)CC1,IC50 ([2]; cho-k1): Not Active
–,0.007,–,–,O=C(CN1CCN(CCCc2c[nH]c3ccc(F)cc23)CC1)N(c1ccccc1)C1CCCCC1,Ki (D(2) dopamine receptor): 2.16 µM; Ki [2]: 0.207 µM; Ki [18]: 0.0519 µM; EC50 [19]: 0.007 µM
0.0593,–,0.0116,Not Active,CC(C)N(CCCN1CCC(c2noc3cc(F)ccc23)CC1)C(=O)c1ccccc1,half-life [3]: 31.5 min
1.88,0.583,2.18,–,O=C(c1ccccc1)N(CCCN1CCN(c2cccc(Cl)c2Cl)CC1)C1COC1,–

# Reference: ChEMBL document CHEMBL4680230, “Discovery of aryl-piperidine derivatives as potential antipsychotic agents using molecular hybridization strategy” (Eur J Med Chem, 2020)
